Our source for the GTP Bmax with compound and Kd values is PubChem BioAssay AID2373 (NMMLSC, 2010).

Broadly, the pKd is −log10 of the Kd, conventionally taken in molar units.

pKd: −log10 of the molar value.

The experiment deals with Cell division control protein 42 homolog (Homo sapiens) (UniProt P60953). The experiment in a line: compound effect on Cdc42 GTP saturation binding, late-stage follow-up, mechanism study for Ras-family GTPase inhibitor project, biochemical, Mg buffer, varying GTP (AID 2373). The following applies: GST-Cdc42 beads, BODIPY-GTP binding, flow cytometry. The procedure, abridged: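 Assay system: GST-tagged human Cdc42 bound to glutathione beads; Schedule: 2 min compound preincubation, overnight 4 °C bead loading; Measured by: flow cytometric bead fluorescence, 530 nm; Control set: DMSO vehicle.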
(In general: A flow cytometer gives signals particle by particle.)

Sequence of Cell division control protein 42 homolog (Homo sapiens) (P60953 whole entry, looked up): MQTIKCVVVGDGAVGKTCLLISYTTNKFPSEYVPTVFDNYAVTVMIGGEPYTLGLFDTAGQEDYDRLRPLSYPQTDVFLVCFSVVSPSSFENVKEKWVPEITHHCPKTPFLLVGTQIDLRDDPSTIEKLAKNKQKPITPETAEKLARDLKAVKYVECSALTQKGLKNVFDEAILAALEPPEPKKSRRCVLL

Regarding `COc1ccc(C2CC(c3ccccc3)=NN2c2ccc(S(N)(=O)=O)cc2)cc1` (configuration not stated), the GTP Bmax with compound (at 10 µM, stronger effect = lower value) was 2320. Where the note is “measured here: GTP affinity with compound”, the negative logarithm of the Kd (pKd) was 7.78.
